Reference: the M2OR odorant receptor database
Where a chain is given by its changes, count along the chain named.

Experiments:
Conditions in all cases: stereoisomer not certain
OR5M3 (Homo sapiens) = target: T1, OR5M3 (Homo sapiens) (UniProt Q8NGP4)
T1 sequence (whole entry): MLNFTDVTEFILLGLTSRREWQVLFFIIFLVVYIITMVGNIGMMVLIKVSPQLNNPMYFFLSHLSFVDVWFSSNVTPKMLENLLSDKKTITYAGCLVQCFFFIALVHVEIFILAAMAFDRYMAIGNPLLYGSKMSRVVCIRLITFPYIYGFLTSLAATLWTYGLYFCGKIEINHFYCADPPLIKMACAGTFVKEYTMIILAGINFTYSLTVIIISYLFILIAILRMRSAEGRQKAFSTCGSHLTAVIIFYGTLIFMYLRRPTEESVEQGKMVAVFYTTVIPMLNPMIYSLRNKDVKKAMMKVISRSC
Procedure, shortened: (§1)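 Values were gathered from published papers (main text and supplementary material), with extra details requested from the original authors when needed, and checked for typos and inconsistencies. Each receptor–molecule pair is called responsive (active) if the original authors judged the measured signal statistically different from baseline, and non-responsive (inactive) otherwise. Assay methods varied by source, often transient mammalian cell-line luciferase assays. Recorded details include cell line, G-protein, co-transfected protein and tags.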

OR5K3 (Homo sapiens) = target: T2, OR5K3 (Homo sapiens) (UniProt A6NET4)
T2 sequence (whole entry): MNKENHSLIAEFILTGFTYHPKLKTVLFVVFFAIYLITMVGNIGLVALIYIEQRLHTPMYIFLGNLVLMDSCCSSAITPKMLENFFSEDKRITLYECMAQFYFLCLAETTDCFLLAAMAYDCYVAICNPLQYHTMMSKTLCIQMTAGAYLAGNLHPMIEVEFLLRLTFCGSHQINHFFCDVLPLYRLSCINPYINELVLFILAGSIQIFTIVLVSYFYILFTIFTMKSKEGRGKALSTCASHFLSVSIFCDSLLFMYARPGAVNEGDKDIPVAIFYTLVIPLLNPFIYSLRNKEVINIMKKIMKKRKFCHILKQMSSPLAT
Procedure, shortened: as §1

OR5K4 (Homo sapiens) = target: T3, OR5K4 (Homo sapiens) (UniProt A6NMS3)
T3 sequence (whole entry): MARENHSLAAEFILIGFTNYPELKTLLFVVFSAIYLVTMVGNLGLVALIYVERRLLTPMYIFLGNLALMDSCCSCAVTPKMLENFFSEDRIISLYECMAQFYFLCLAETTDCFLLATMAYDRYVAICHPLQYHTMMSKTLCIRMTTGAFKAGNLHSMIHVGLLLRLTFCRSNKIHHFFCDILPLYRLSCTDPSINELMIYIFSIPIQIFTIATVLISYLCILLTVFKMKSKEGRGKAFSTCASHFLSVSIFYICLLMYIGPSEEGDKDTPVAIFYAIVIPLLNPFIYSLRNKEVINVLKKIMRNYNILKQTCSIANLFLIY
Procedure, shortened: as §1

OR5L1 (Homo sapiens) = target: T4, OR5L1 (Homo sapiens) (UniProt Q8NGL2)
T4 sequence (whole entry): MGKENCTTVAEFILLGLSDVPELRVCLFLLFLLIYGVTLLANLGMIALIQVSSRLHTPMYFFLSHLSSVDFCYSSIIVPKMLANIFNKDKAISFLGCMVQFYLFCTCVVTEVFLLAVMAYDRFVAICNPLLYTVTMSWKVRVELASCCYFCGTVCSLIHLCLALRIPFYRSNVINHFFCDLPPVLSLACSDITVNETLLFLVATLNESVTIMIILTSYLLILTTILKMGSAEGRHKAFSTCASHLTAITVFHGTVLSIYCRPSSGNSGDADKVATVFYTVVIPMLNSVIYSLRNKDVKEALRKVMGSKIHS
Procedure, shortened: as §1

OR5L2 (Homo sapiens) = target: T5, OR5L2 (Homo sapiens) (UniProt Q8NGL0)
T5 sequence (whole entry): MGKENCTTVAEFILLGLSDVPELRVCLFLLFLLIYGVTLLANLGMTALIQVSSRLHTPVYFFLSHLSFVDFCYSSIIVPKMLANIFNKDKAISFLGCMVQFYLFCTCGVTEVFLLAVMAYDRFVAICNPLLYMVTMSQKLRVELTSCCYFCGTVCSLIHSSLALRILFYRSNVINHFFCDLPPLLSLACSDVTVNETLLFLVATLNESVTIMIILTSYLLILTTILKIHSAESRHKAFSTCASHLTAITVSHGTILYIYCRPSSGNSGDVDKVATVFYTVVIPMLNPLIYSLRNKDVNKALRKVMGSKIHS
Procedure, shortened: as §1

OR5M1 (Homo sapiens) = target: T6, OR5M1 (Homo sapiens) (UniProt Q8NGP8)
T6 sequence (whole entry): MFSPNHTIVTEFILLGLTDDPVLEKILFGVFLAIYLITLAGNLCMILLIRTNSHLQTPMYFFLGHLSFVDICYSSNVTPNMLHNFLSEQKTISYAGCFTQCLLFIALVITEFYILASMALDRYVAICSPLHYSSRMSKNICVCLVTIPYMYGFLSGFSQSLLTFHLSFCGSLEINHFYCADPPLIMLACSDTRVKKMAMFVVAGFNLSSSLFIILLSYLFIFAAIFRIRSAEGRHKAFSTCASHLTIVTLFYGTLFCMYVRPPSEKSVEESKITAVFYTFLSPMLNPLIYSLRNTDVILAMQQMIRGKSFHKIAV
Procedure, shortened: as §1

OR5M1 T295R M301I = tested on: T7, OR5M1 T295R M301I
T7 sequence (whole entry): T6 sequence (whole entry) with T295R, M301I
Procedure, shortened: as §1

OR5M10 (Homo sapiens) = target: T8, OR5M10 (Homo sapiens) (UniProt Q6IEU7)
T8 sequence (whole entry): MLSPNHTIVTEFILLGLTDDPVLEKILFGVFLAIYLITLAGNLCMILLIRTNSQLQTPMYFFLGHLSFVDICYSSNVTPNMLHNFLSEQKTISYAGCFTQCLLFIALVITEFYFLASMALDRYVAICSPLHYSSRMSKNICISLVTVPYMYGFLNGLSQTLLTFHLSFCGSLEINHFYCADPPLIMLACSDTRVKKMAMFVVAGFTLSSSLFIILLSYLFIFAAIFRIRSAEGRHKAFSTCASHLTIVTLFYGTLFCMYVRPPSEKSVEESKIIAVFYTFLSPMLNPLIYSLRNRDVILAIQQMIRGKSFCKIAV
Procedure, shortened: as §1

OR5M11 (Homo sapiens) = target: T9, OR5M11 (Homo sapiens) (UniProt Q96RB7)
T9 sequence (whole entry): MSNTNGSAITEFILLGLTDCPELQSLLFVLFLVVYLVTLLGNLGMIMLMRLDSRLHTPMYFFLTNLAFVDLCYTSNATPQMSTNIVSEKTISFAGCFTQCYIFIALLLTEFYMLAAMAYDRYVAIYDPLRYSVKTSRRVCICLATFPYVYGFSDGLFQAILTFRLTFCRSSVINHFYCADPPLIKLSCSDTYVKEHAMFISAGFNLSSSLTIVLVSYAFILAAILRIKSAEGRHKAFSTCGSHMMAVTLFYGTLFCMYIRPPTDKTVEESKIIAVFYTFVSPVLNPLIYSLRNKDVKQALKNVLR
Procedure, shortened: as §1

OR5M3 N3Y A156T = tested on: T10, OR5M3 N3Y A156T
T10 sequence (whole entry): T1 sequence (whole entry) with N3Y, A156T
Procedure, shortened: as §1

OR5M8 (Homo sapiens) = target: T11, OR5M8 (Homo sapiens) (UniProt Q8NGP6)
T11 sequence (whole entry): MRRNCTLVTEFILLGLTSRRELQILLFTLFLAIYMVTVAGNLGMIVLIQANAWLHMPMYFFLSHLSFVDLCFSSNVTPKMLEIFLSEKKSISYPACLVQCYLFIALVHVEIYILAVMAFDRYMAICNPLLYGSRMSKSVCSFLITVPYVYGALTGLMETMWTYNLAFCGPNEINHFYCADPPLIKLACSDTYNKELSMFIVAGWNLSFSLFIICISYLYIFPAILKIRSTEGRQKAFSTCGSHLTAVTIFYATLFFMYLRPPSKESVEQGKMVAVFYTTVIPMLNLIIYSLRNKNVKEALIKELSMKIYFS
Procedure, shortened: as §1

OR5M9 (Homo sapiens) = target: T12, OR5M9 (Homo sapiens) (UniProt Q8NGP3)
T12 sequence (whole entry): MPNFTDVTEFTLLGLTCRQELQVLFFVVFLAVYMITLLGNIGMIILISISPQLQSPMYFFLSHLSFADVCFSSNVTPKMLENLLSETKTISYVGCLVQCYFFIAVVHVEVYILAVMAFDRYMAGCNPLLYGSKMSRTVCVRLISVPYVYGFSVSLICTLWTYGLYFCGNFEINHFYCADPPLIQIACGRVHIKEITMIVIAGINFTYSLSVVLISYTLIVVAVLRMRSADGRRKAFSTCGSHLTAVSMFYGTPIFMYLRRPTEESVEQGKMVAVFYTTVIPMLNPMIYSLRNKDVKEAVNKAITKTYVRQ
Procedure, shortened: as §1

OR5MA L2F C311H = tested on: T13, OR5MA L2F C311H
T13 sequence (whole entry): T8 sequence (whole entry) with L2F, C311H
Procedure, shortened: as §1

OR5MA L2F Q54H C311H = tested on: T14, OR5MA L2F Q54H C311H
T14 sequence (whole entry): T8 sequence (whole entry) with L2F, Q54H, C311H
Procedure, shortened: as §1

OR5P2 (Homo sapiens) = target: T15, OR5P2 (Homo sapiens) (UniProt Q8WZ92)
T15 sequence (whole entry): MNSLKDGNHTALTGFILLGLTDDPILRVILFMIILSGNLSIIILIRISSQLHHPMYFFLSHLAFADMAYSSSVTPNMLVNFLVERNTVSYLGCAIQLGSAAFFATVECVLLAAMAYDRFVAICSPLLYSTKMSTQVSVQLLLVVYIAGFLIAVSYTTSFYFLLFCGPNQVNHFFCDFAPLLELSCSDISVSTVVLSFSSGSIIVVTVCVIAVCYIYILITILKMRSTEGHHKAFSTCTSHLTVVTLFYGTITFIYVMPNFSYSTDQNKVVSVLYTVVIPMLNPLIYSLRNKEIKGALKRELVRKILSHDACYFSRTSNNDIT
Procedure, shortened: as §1

OR5P3 (Homo sapiens) = target: T16, OR5P3 (Homo sapiens) (UniProt Q8WZ94)
T16 sequence (whole entry): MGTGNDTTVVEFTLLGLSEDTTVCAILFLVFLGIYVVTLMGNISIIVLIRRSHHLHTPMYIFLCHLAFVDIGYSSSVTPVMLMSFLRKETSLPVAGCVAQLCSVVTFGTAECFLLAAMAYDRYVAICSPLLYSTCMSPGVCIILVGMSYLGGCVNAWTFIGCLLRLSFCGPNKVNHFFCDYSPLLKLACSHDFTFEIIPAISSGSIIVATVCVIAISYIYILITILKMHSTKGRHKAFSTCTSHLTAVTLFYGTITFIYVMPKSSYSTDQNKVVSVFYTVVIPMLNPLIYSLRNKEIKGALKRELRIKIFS
Procedure, shortened: as §1

OR5P3 L301R = tested on: T17, OR5P3 L301R
T17 sequence (whole entry): T16 sequence (whole entry) with L301R
Procedure, shortened: as §1

OR5R1 C122R S128G F184L = tested on: T18, OR5R1 C122R S128G F184L
T18 sequence (whole entry): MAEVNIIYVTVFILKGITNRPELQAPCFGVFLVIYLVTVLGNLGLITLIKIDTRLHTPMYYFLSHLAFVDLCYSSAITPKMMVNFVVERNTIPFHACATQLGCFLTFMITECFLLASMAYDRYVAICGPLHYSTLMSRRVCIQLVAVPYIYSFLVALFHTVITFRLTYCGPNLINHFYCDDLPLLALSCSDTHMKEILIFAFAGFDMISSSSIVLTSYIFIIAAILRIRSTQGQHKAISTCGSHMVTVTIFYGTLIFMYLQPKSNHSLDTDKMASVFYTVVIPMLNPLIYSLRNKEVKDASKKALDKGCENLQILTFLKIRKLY
Procedure, shortened: as §1

OR5T1 (Homo sapiens) = target: T19, OR5T1 (Homo sapiens) (UniProt Q8NG75)
T19 sequence (whole entry): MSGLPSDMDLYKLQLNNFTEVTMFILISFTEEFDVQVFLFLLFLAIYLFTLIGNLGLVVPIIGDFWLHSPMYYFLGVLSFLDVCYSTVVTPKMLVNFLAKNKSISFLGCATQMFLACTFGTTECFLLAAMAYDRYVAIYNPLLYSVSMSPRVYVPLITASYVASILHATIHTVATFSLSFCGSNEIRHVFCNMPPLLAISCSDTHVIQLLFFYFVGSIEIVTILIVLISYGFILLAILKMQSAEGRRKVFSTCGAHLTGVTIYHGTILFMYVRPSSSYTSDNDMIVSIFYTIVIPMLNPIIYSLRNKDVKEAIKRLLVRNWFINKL
Procedure, shortened: as §1

OR5T2 (Homo sapiens) = target: T20, OR5T2 (Homo sapiens) (UniProt Q8NGG2)
T20 sequence (whole entry): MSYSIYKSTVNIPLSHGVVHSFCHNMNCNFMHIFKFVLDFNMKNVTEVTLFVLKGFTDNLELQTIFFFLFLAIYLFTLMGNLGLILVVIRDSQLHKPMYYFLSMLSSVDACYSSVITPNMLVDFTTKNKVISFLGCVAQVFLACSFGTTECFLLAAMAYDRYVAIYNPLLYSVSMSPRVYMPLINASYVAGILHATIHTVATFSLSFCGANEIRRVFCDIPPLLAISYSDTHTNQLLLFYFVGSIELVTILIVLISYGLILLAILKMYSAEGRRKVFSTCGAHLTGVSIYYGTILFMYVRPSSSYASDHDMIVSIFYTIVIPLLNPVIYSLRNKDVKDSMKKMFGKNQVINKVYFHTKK
Procedure, shortened: as §1

Measured: odorant receptor agonist call

Cc1occc(=O)c1O
inactive: OR5M3 (Homo sapiens)

COc1nccnc1CC(C)C
inactive: OR5K3 (Homo sapiens) | OR5K4 (Homo sapiens) | OR5M3 (Homo sapiens)

CCCC(S)CCOC(C)=O (stereo unspecified)
inactive: OR5K3 (Homo sapiens) | OR5K4 (Homo sapiens) | OR5L1 (Homo sapiens) | OR5L2 (Homo sapiens) | OR5M1 (Homo sapiens) | OR5M1 T295R M301I | OR5M10 (Homo sapiens) | OR5M11 (Homo sapiens) | OR5M3 (Homo sapiens) | OR5M3 N3Y A156T | OR5M8 (Homo sapiens) | OR5M9 (Homo sapiens) | OR5MA L2F C311H | OR5MA L2F Q54H C311H | OR5P2 (Homo sapiens) | OR5P3 (Homo sapiens) | OR5P3 L301R | OR5R1 C122R S128G F184L | OR5T1 (Homo sapiens) | OR5T2 (Homo sapiens)

CCC(C)c1nccnc1OC (stereo unspecified)
inactive: OR5K3 (Homo sapiens) | OR5K4 (Homo sapiens) | OR5M3 (Homo sapiens)

CCCCCC(=O)C(C)C(C)=O (stereo unspecified)
inactive: OR5K3 (Homo sapiens) | OR5K4 (Homo sapiens) | OR5L1 (Homo sapiens) | OR5L2 (Homo sapiens) | OR5M1 (Homo sapiens) | OR5M10 (Homo sapiens) | OR5M11 (Homo sapiens) | OR5M3 (Homo sapiens) | OR5M8 (Homo sapiens) | OR5M9 (Homo sapiens) | OR5P2 (Homo sapiens) | OR5P3 (Homo sapiens) | OR5T1 (Homo sapiens) | OR5T2 (Homo sapiens)
